Assay results taken from ChEMBL document CHEMBL1135913, “Structure-based design, synthesis, and biological evaluation of irreversible human rhinovirus 3C protease inhibitors. 6. Structure-activity studies of orally bioavailable, 2-pyridone-containing peptidomimetics” (J Med Chem, 2002).
pEC50: −log10 of the molar value.

Tests used:
[1] = target: T1, Human rhinovirus A protease (Human rhinovirus sp.) (UniProt Q4U254); assay: (§1) cytotoxicity against Human Rhinovirus Protease 3C (serotype 14)
T1 sequence (whole entry): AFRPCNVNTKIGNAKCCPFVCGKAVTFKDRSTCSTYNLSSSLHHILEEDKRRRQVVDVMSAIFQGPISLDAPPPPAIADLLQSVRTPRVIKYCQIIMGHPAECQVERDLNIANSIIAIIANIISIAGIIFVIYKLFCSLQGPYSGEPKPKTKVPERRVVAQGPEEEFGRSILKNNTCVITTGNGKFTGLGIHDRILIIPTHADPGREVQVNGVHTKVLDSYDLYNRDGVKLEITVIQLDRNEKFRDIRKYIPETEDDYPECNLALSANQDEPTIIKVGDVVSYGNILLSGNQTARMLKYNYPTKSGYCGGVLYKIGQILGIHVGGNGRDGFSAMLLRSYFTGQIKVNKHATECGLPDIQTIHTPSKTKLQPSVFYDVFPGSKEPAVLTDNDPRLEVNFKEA

[2] = target: T1, Human rhinovirus A protease (Human rhinovirus sp.); assay: cytotoxicity against HRV Protease 3CP (serotype 13); assay type: functional
[3] = Half life period after 30 mg/kg po dose in Dogs; assay type: ADME, organism-based, Canis lupus familiaris; design: dose 30 mg/kg, route oral; conditions: dog, in vivo
Procedure, shortened: (§2)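 Dogs (n = 3) received the compound iv or orally in 80:20 propylene glycol:water at 15.0 mg/mL. Blood was sampled periodically for up to 24 h. Plasma levels were measured by LC-MS (detection limit 5 ng/mL). Parameters came from noncompartmental analysis of each animal's concentration–time data.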

[4] = target: T1, Human rhinovirus A protease (Human rhinovirus sp.); assay: cytotoxicity against HRV Protease 3CP (serotype 39); assay type: functional
[5] = target: T1, Human rhinovirus A protease (Human rhinovirus sp.); assay: cytotoxicity against HRV Protease 3CP (serotype 3); assay type: functional
[6] = Plasma clearance after 15 mg/kg iv dose in Dogs; assay type: ADME, organism-based, Canis lupus familiaris; design: dose 15 mg/kg, route intravenous; conditions: dog; procedure, shortened: as §2
[7] = target: T1, Human rhinovirus A protease (Human rhinovirus sp.); assay: (§3) cytotoxicity against HRV Protease 3CP (serotype 14); assay type: functional
[8] = Volume distribution after 15 mg/kg iv dose in Dogs; assay type: ADME, organism-based, Canis lupus familiaris; design: dose 15 mg/kg, route intravenous; conditions: dog, in vivo, read-out: V; procedure, shortened: as §2
[9] = Tmax value after 15 mg/kg iv dose in Dogs; assay type: ADME, organism-based, Canis lupus familiaris; design: dose 15 mg/kg, route intravenous; conditions: dog, in vivo; procedure, shortened: as §2
Homo sapiens [10] = species on record: Homo sapiens; assay: Half life upon exposure to human plasma
[11] = target: T1, Human rhinovirus A protease (Human rhinovirus sp.); assay: cytotoxicity against HRV Protease 3CP (serotype 23); assay type: functional
[12] = target: T1, Human rhinovirus A protease (Human rhinovirus sp.); assay: cytotoxicity against HRV Protease 3CP (serotype 2); assay type: functional
[13] = Cmax value after 15 mg/kg iv dose in Dogs; assay type: ADME, organism-based, Canis lupus familiaris; design: dose 15 mg/kg, route intravenous; conditions: dog, in vivo; procedure, shortened: as §2
[14] = target: T1, Human rhinovirus A protease (Human rhinovirus sp.); assay: cytotoxicity against HRV Protease 3CP (serotype Hanks); assay type: functional
[15] = target: T1, Human rhinovirus A protease (Human rhinovirus sp.); assay: cytotoxicity against HRV Protease 3CP (serotype 25); assay type: functional
[16] = AUC value after 30 mg/kg po dose in Dogs; assay type: ADME, organism-based, Canis lupus familiaris; design: dose 30 mg/kg, route oral; conditions: dog, plasma; procedure, shortened: as §2
[17] = Tmax value after 30 mg/kg po dose in Dogs; assay type: ADME, organism-based, Canis lupus familiaris; design: dose 30 mg/kg, route oral; conditions: dog, in vivo; procedure, shortened: as §2
[18] = Half life period after 15 mg/kg iv dose in Dogs; assay type: ADME, organism-based, Canis lupus familiaris; design: dose 15 mg/kg, route intravenous; conditions: dog, in vivo; procedure, shortened: as §2
[19] = target: T1, Human rhinovirus A protease (Human rhinovirus sp.); assay: cytotoxicity against HRV Protease 3CP (serotype 11); assay type: functional
[20] = target: T1, Human rhinovirus A protease (Human rhinovirus sp.); assay: cytotoxicity against HRV Protease 3CP (serotype 10); assay type: functional
[21] = target: T1, Human rhinovirus A protease (Human rhinovirus sp.); assay: cytotoxicity against HRV Protease 3CP (serotype 9); assay type: functional
[22] = target: T1, Human rhinovirus A protease (Human rhinovirus sp.); assay: cytotoxicity against HRV Protease 3CP (serotype 16); assay type: functional
[23] = Oral bioavailability after 30 mg/kg po dose in Dogs; assay type: ADME, organism-based, Canis lupus familiaris; conditions: dog, in vivo; procedure, shortened: as §2
[24] = Cmax value after 30 mg/kg po dose in Dogs; assay type: ADME, organism-based, Canis lupus familiaris; design: dose 30 mg/kg, route oral; conditions: dog, in vivo; procedure, shortened: as §2
Homo sapiens [25] = species on record: Homo sapiens; assay: Loss of compound (%metabolized) after 30 min exposure to human liver microsomes; conditions: read-out: Metabolism
[26] = AUC value after 15 mg/kg iv dose in Dogs; assay type: ADME, organism-based, Canis lupus familiaris; design: dose 15 mg/kg, route intravenous; conditions: dog, plasma; procedure, shortened: as §2
[27] = target: T1, Human rhinovirus A protease (Human rhinovirus sp.); assay: cytotoxicity against HRV Protease 3CP (serotype 19); assay type: functional
[28] = Plasma clearance after 30 mg/kg po dose in Dogs; assay type: ADME, organism-based, Canis lupus familiaris; design: dose 30 mg/kg, route oral; conditions: dog; procedure, shortened: as §2
[29] = target: T1, Human rhinovirus A protease (Human rhinovirus sp.); assay: cytotoxicity against HRV Protease 3CP (serotype 1A); assay type: functional
Canis familiaris = assay: Volume distribution after 30 mg/kg po dose in Dogs; assay type: ADME, organism-based, Canis lupus familiaris; design: dose 30 mg/kg, route oral; conditions: dog, in vivo; procedure, shortened: as §2
[30] = target: T1, Human rhinovirus A protease (Human rhinovirus sp.); assay: cytotoxicity against HRV Protease 3CP (serotype 78); assay type: functional
[31] = target: T1, Human rhinovirus A protease (Human rhinovirus sp.); assay: as §3
[32] = target: T2, Human rhinovirus A protease (Human rhinovirus sp., UniProt Q4U254); assay: Inhibition of HRV Protease 3CP (serotype 14).; design: species or system Rhinovirus B
T2 sequence (Q4U254 whole entry): T1 sequence (whole entry)

[33] = target: T1, Human rhinovirus A protease (Human rhinovirus sp.); assay: Inhibitory activity against Human Rhinovirus Protease 3C (serotype 14); conditions: Rhinovirus B
[34] = target: T1, Human rhinovirus A protease (Human rhinovirus sp.); assay: cytotoxicity against HRV Protease 3CP (serotype 10),; assay type: functional
[35] = target: T1, Human rhinovirus A protease (Human rhinovirus sp.); assay: cytotoxicity against HRV Protease 3CP (serotype 1A),; assay type: functional
[36] = target: T1, Human rhinovirus A protease (Human rhinovirus sp.); assay: cytotoxicity against HRV Protease 3CP (serotype 14),; assay type: functional
[37] = target: T1, Human rhinovirus A protease (Human rhinovirus sp.); assay: cytotoxicity against Human Rhinovirus Protease 3C (serotype 1A); assay type: functional
[38] = target: T1, Human rhinovirus A protease (Human rhinovirus sp.); assay: cytotoxicity against Human Rhinovirus Protease 3C (serotype 10); assay type: functional
[39] = target: T1, Human rhinovirus A protease (Human rhinovirus sp.); assay: as §1; assay type: functional

CCOC(=O)/C=C/[C@H](CCC(N)=O)NC(=O)[C@H](Cc1ccccc1)NC(=O)[C@H](CC(C)C)NC(=O)OCc1ccccc1
CC50 [1]: > 320 µM

Cc1cc(C(=O)Nc2cccn([C@@H](Cc3ccc(F)c(F)c3)C(=O)N[C@H](/C=C/C(=O)OC(C)C)C[C@@H]3CCNC3=O)c2=O)no1
CC50 [2]: > 10 µM | half-life [3]: 3.4 h | CC50 [4]: > 10 µM | CC50 [5]: > 10 µM | clearance [6]: 14.7 mL/min/kg | CC50 [7]: > 10 µM | Vd [8]: 4.2 L/kg | Tmax [9]: 4 min | half-life (Homo sapiens [10]): 9.7 h | CC50 [11]: > 10 µM | CC50 [12]: > 10 µM | Cmax [13]: 10600 ng/mL | CC50 [14]: > 10 µM | CC50 [15]: > 10 µM | AUC [16]: 16300 ng·h/mL | Tmax [17]: 1.17 h | half-life [18]: 3.23 h | CC50 [19]: > 10 µM | CC50 [20]: > 10 µM | CC50 [21]: > 10 µM | CC50 [22]: > 10 µM | bioavailability [23]: 48% | Cmax [24]: 3500 ng/mL | metabolised at 0.5 h (Homo sapiens [25]): 55% | AUC [26]: 17100 ng·h/mL | CC50 [27]: > 10 µM | CL/F [28]: 33 mL/min/kg | CC50 [29]: > 10 µM | V (Canis familiaris): 9.6 L/kg | CC50 [30]: > 10 µM

Cc1cc(CCCOc2c(C)cc(-c3noc(C(F)(F)F)n3)cc2C)on1 [PLECONARIL]
CC50 [31]: > 10 µM | pEC50 [32]: 7.24

CCOC(=O)/C=C/[C@H](CCC(N)=O)NC(=O)[C@H](Cc1ccc(F)c(F)c1)n1cccc(NC(=O)OCc2ccccc2)c1=O
K obs / 1 [33]: 193000 M⁻¹ s⁻¹ | CC50 [34]: > 10 µM | CC50 [35]: > 10 µM | CC50 [36]: > 10 µM | pEC50 [32]: 8.52

CCOC(=O)/C=C/[C@H](CCC(N)=O)NC(=O)[C@H](Cc1ccccc1)n1cccc(NC(C)=O)c1=O
CC50 [31]: > 10 µM | K obs / 1 [33]: 7660 M⁻¹ s⁻¹ | pEC50 [32]: 6.05

CCOC(=O)/C=C/[C@H](CCC(N)=O)NC(=O)[C@H](Cc1ccccc1)n1cccc(NC(=O)C2CCCC2)c1=O
CC50 [31]: > 10 µM | K obs / 1 [33]: 37400 M⁻¹ s⁻¹ | pEC50 [32]: 7.47

CCOC(=O)/C=C/[C@H](CCC(N)=O)NC(=O)[C@H](Cc1ccccc1)n1cccc(NC(=O)C(C)(C)C)c1=O
CC50 [31]: > 10 µM | K obs / 1 [33]: 5040 M⁻¹ s⁻¹ | pEC50 [32]: 6.29

CCOC(=O)/C=C/[C@H](C[C@H]1CCNC1=O)NC(=O)[C@H](Cc1ccccc1)n1cccc(NC(=O)OCc2ccccc2)c1=O
CC50 [31]: > 10 µM | K obs / 1 [33]: 6340 M⁻¹ s⁻¹ | pEC50 [32]: 6.33

CCOC(=O)/C=C/[C@H](C[C@@H]1CCNC1=O)NC(=O)[C@H](Cc1ccccc1)n1cccc(NC(=O)OCc2ccccc2)c1=O
CC50 [7]: > 1 µM | K obs / 1 [33]: 380000 M⁻¹ s⁻¹

CCOC(=O)/C=C/[C@H](CCC(N)=O)NC(=O)[C@H](Cc1ccccc1)n1cccc(NC(=O)C2SCCS2)c1=O
CC50 [7]: > 10 µM | K obs / 1 [33]: 114000 M⁻¹ s⁻¹ | CC50 [20]: > 10 µM | CC50 [29]: > 10 µM | pEC50 [32]: 6.98

CCOC(=O)/C=C/[C@H](CCC(N)=O)NC(=O)[C@H](Cc1ccccc1)n1cccc(NC(=O)OCc2ccccc2)c1=O
CC50 [37]: > 10 µM | CC50 [38]: > 10 µM | CC50 [39]: 50 µM
